For experiment [1], the species on record is Rattus norvegicus. The experiment in a line: Tested for the inhibition of bone resorption by measuring mean pit size at 10 e -6 M (sd 814). The experiment is classed as functional. Put shortly: (§1)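 Osteoclasts mechanically disaggregated from neonatal rat long bones into Hepes-buffered medium 199, settled 30 s, allowed to attach to bone slices (2.5 mm²) for 15 min at 37 °C, washed, then cultured overnight in 10% newborn calf serum in Hanks-buffered MEM with or without drug. Cells removed with 10% NaOCl, slices gold-coated, entire surface scanned by SEM for pit number, pit size and resorbed plan area. Student's t-test.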

The species named for experiment [2] is Rattus norvegicus. The experiment can be described thus: Tested for the inhibition of bone resorption by measuring number of pits/slice at 10 e -6 M (sd 3.46). It is filed as functional. The gist of the method: as §1
A short description of experiment [3]: Tested for reversible inhibition against gastric H+/K+-ATPase isolated from porcine gastric microsomes; value ranges from 3-10 uM. It is filed as functional, Sus scrofa, Stomach.
The species named for experiment [4] is Rattus norvegicus. The experiment can be described thus: Tested for the inhibition of bone resorption by measuring mean total resorption at 10 e -7 M (sd 4088). The experiment is classed as functional. The gist of the method:
as §1

A short description of experiment [5]: Tested for the inhibition of reversibility of hog gastric H+/K+-ATPase at 0.01 uM (200-fold dilution after pre-incubation). Further details: scale not given: the % may be the effect or the level left. It is filed as functional, Sus scrofa, Stomach.
Experiment [6] in a line: Tested for the inhibition of reversibility of hog gastric H+/K+-ATPase at 2 uM. It is filed as functional, Sus scrofa, Stomach. Also noted: scale not given: the % may be the effect or the level left.
The species named for experiment [7] is Rattus norvegicus. The experiment can be described thus: Tested for the inhibition of bone resorption by measuring number of pits/slice at 10 e -5 M (sd 1.88). The experiment is classed as functional. The gist of the method:
as §1

The species named for experiment [8] is Rattus norvegicus. The experiment can be described thus: Tested for inhibition of bone resorption by osteoclasts in a bone slice assay in rats at 10 e -5 M. The experiment is classed as functional. The gist of the method:
as §1

Experiment [9] is filed under the species Rattus norvegicus. The experiment in a line: Tested for the inhibition of bone resorption by measuring mean total resorption at 10 e -6 M (sd 3349). It is filed as functional. The gist of the method: as §1
Experiment [10] is filed under the species Rattus norvegicus. The experiment in a line: Tested for the inhibition of bone resorption by measuring mean pit size at 10 e -5 M (sd 562). The experiment is classed as functional. The gist of the method: as §1
Experiment [11] is filed under the species Rattus norvegicus. The experiment can be described thus: Tested for the inhibition of bone resorption by measuring mean total resorption at 10 e -8 M (sd 5079). The experiment is classed as functional. The gist of the method:
as §1

The species entered for experiment [12] is Rattus norvegicus. The experiment in a line: Tested for the inhibition of bone resorption by measuring mean pit size at 10 e -8 M (sd 1092). It is filed as functional. Put shortly: as §1
Experiment [13] is filed under the species Rattus norvegicus. The experiment can be described thus: Tested for the inhibition of bone resorption by measuring mean pit size at 10 e -7 M (sd 1032). It is filed as functional. Put shortly:
as §1

The species entered for experiment [14] is Rattus norvegicus. The experiment in a line: Tested for the inhibition of bone resorption by measuring number of pits/slice at 10 e -7 M (sd 3.94). The experiment is classed as functional. The gist of the method: as §1
Experiment [15] is filed under the species Rattus norvegicus. The experiment can be described thus: Tested for the inhibition of bone resorption by measuring mean total resorption at 10 e -5 M (sd 1111). The experiment is classed as functional. The gist of the method:
as §1

The species named for experiment [16] is Rattus norvegicus. The experiment can be described thus: Tested for the inhibition of bone resorption by measuring number of pits/slice at 10 e -8 M (sd 5.51). It is filed as functional. Put shortly:
as §1

For experiment [17], the species on record is Rattus norvegicus. The experiment in a line: Tested for the inhibition of bone resorption by measuring mean pit size at 10 e -6 M (sd 963). It is filed as functional. The gist of the method: as §1
Experiment [18] is filed under the species Rattus norvegicus. The experiment in a line: Tested for the inhibition of bone resorption by measuring number of pits/slice at 10 e -5 M (sd 2.74). The experiment is classed as functional. Put shortly: as §1
The species entered for experiment [19] is Rattus norvegicus. The experiment in a line: Tested for the inhibition of bone resorption by measuring number of pits/slice at 10 e -7 M (sd 3.53). The experiment is classed as functional. Put shortly:
as §1

The species entered for experiment [20] is Rattus norvegicus. The experiment can be described thus: Tested for the inhibition of bone resorption by measuring mean total resorption at 10 e -5 M (sd 2675). The experiment is classed as functional. Put shortly:
as §1

The species named for experiment [21] is Rattus norvegicus. The experiment can be described thus: Tested for the inhibition of bone resorption by measuring number of pits/slice at 10 e -6 M (sd 3.87). The experiment is classed as functional. The gist of the method: as §1
Experiment [22] is filed under the species Rattus norvegicus. The experiment can be described thus: Tested for the inhibition of bone resorption in neonatal rat long bones by measuring mean total resorption at 10 e -6 M (sd 4446). The experiment is classed as functional. Put shortly:
as §1

The species entered for experiment [23] is Rattus norvegicus. The experiment can be described thus: Tested for the inhibition of bone resorption by measuring mean pit size at 10 e -5 M (sd 1012). The experiment is classed as functional. Put shortly:
as §1

Experiment [24] can be described thus: Tested for the inhibition of reversibility of hog gastric H+/K+-ATPase at 10 uM. The experiment is classed as functional, Sus scrofa, Stomach. Also noted: scale not given: the % may be the effect or the level left.
The species named for experiment [25] is Rattus norvegicus. The experiment can be described thus: Tested for the inhibition of bone resorption in neonatal rat long bones by measuring mean pit size at 10 e -8 M (sd 1498). It is filed as functional. The gist of the method:
as §1

For experiment [26], the species on record is Rattus norvegicus. The experiment in a line: Tested for the inhibition of bone resorption by measuring number of pits/slice at 10 e -8 M (sd 4.87). The experiment is classed as functional. Put shortly:
as §1

For experiment [27], the species on record is Rattus norvegicus. The experiment can be described thus: Tested for the inhibition of bone resorption in neonatal rat long bones by measuring mean total resorption at 10 e -7 M (sd 4081). It is filed as functional. The gist of the method: as §1
A short description of experiment [28]: Tested for reversible inhibition against gastric H+/K+-ATPase isolated from porcine gastric microsomes; value ranges from […]. It is filed as functional, Sus scrofa, Stomach.
Experiment [29] is filed under the species Rattus norvegicus. The experiment can be described thus: Tested for inhibition of bone resorption by osteoclasts in a bone slice assay in rats at 10 e -7 M. The experiment is classed as functional. The gist of the method: as §1
Experiment [30] is filed under the species Rattus norvegicus. The experiment can be described thus: Tested for the inhibition of bone resorption in neonatal rat long bones by measuring mean total resorption at 10 e -8 M (sd 7210). It is filed as functional. The gist of the method: as §1
Experiment [31] is described as follows: Tested for the inhibition of reversibility of hog gastric H+/K+-ATPase at 0.05 uM (200-fold dilution after pre-incubation). The experiment is classed as functional, Sus scrofa, Stomach. Further details: scale not given: the % may be the effect or the level left.

One may read the IC50 as the midpoint of a concentration-inhibition curve. For `CCOC(=O)c1cnc2c(OC)cccc2c1Nc1ccccc1C`, the Mean pit size in the experiment listed under Rattus norvegicus [1] was 798 µm²; in the experiment listed under Rattus norvegicus [10] it was 477 µm²; in the experiment listed under Rattus norvegicus [12] it was 926 µm²; in the experiment listed under Rattus norvegicus [13], 919 µm². Moreover, the No. of pits/slice stood at 9.17 in the experiment listed under Rattus norvegicus [2], 2.67 in the experiment filed under Rattus norvegicus [7], 9.5 in the experiment listed under Rattus norvegicus [14] and 9.83 in the experiment filed under Rattus norvegicus [16]. Further, the IC50 was found to be 3 µM in experiment [3] and 4 µM in the experiment listed under Rattus norvegicus [8]. Also, the Mean total resorption in the experiment filed under Rattus norvegicus [4] stood at 9060 um2; in the experiment filed under Rattus norvegicus [9], 7300 um2; in the experiment filed under Rattus norvegicus [11], 8740 um2; in the experiment filed under Rattus norvegicus [15] it was 1270 um2. Besides, the values for the Activity in experiment [5] and in experiment [6] were 90% and 66%, respectively.
Turning to `CCOC(=O)CCC(=O)c1cnc2c(OC)cccc2c1Nc1ccccc1C`, the Mean pit size in the experiment filed under Rattus norvegicus [17] came to 1190 µm²; in the experiment listed under Rattus norvegicus [23], 948 µm²; in the experiment filed under Rattus norvegicus [25], 1450 µm². Also, the No. of pits/slice in the experiment listed under Rattus norvegicus [18] came out at 2.22; in the experiment filed under Rattus norvegicus [19], 4.67; in the experiment filed under Rattus norvegicus [21], 3.39; in the experiment listed under Rattus norvegicus [26], 5.89. Also, the Mean total resorption in the experiment listed under Rattus norvegicus [20] stood at 2040 um2; in the experiment listed under Rattus norvegicus [22], 4040 um2; in the experiment filed under Rattus norvegicus [27] it was 4790 um2; in the experiment filed under Rattus norvegicus [30], 8400 um2. Moreover, the results for the Activity in [24] and in experiment [31] were 60% and 100%, respectively. Also, the IC50 in [28] worked out at 10 µM; in the experiment listed under Rattus norvegicus [29], 2 µM.

The record behind these values is ChEMBL document CHEMBL1126807, “Inhibition of bone resorption by H+/K(+)-ATPase inhibitors” (J Med Chem, 1993).
